# In paper PMC9884082 (Journal of Medicinal Chemistry, 2023):
# Where “and” joins values, the source holds several entries; their conditions need not be identical. Equal entries are not always repeated.
# Legend:
# [1] = system: pooled normal human plasma; test: Human plasma clotting time; format: biochemical; conditions: ∼34 to ∼68 s
# How it was run: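 APTT was run in a fibrometer by one-stage recalcification. Test compound was mixed with citrated pooled normal human plasma and prewarmed APTT reagent (ellagic acid). After 4 min at 37 °C, clotting was started with prewarmed 25 mM CaCl₂ and time to clot recorded. A quadratic trend line fitted to the data gave the concentration doubling clotting time.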
# [2] = system: CD133+/CXCR4+ (Dual Hi) HT-29 xenografts; test: Dual Hi HT-29 xenograft after FUOX enrichment, oral G2C or IP G2.2; format: in vivo, NCr nude mice; conditions: experiment 2; G2.2 100 mg/kg IP 3 times/week, G2C 100 mg/kg PO 5 times/week, 3 weeks
# How it was run: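 1 × 10⁵ CD133⁺/CXCR4⁺ HT-29 cells were injected subcutaneously into NCr nude mice. Palpable tumors received 50 mg/kg 5-FU plus 5 mg/kg oxaliplatin IP weekly for 3 weeks. Mice were randomized to vehicle or test compound 100 mg/kg PO 5 times/week for 3 weeks, or, in a second experiment, parent 100 mg/kg IP 3 times/week. Xenograft single cells were assessed for 1–3° spheroids. CD133/CXCR4/LGR5 cells were quantified by flow cytometry (30 min staining, 4 °C).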
# [3] = system: colon xenografts; conditions: cited from earlier work
# [4] = system: HT-29 monolayer culture; test: Cell proliferation; format: cell-based, human; conditions: MTT, 60-72 h
# How it was run: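 HT-29 cells kept as monolayers in DMEM:F-12 with 10% FBS and 1% penicillin/streptomycin, passaged before 70% confluence. About 2.5 × 10³ cells/well were incubated overnight (37 °C, 5% CO₂), then exposed to test compound for 60–72 h. MTT (5 mg/mL stock in PBS) was added for 2–3 h and crystals dissolved in DMSO. A590 was read and growth expressed as percent of vehicle; ≥3 replicates.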
# [5] = Mouse tail bleeding study; format: in vivo, wild-type ICR mice; conditions: IV; NSGMs 1–100 mg/kg, enoxaparin 224 μg/kg
# [6] = system: colon cancer cell line HT-29 spheroids; test: Spheroid inhibition assay; format: cell-based, human
# How it was run: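 HT-29 cells (≤6 passages) were seeded at 100–300 cells/well in low-adhesion plates. Medium was stem cell medium: DMEM:F12 with B27, 20 ng/mL EGF and 10 ng/mL FGF. After brief incubation, vehicle or test compound was added. After 3–7 days, spheroids of 50–150 μm were counted by phase-contrast microscopy as percent of vehicle. IC50 came from normalized sigmoidal regression; ≥3 replicates.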
# [7] = HT-29 spheroids, relative to G2.2
Compound,concentration required for 2-fold increase in APTT [1] [µM],"fold better than G2.2 (spheroid potency, IC50 gain) [6, 7]",cytotoxicity under monolayer conditions [4],"blood loss, tail bleeding [5]",also measured
"O=c1c(OS(=O)(=O)[O-])c(-c2ccc(OS(=O)(=O)[O-])c(OS(=O)(=O)[O-])c2)oc2cc(OS(=O)(=O)[O-])cc(OCCCOc3cc(OS(=O)(=O)[O-])cc4oc(-c5ccc(OS(=O)(=O)[O-])c(OS(=O)(=O)[O-])c5)c(OS(=O)(=O)[O-])c(=O)c34)c12.[Na+].[Na+].[Na+].[Na+].[Na+].[Na+].[Na+].[Na+] [G2.2, Sodium 4-(5-(3-((2-(3,4-Bis(sulfonatooxy)phenyl)-4-oxo-3,7-bis(sulfonatooxy)-4H-chromen-5-yl)oxy)propoxy)-4-oxo-3,7-bis(sulfonatooxy)-4H-chromen-2-yl)-1,2-phenylene Bis(sulfate)]",900,–,–,–,"tumor growth compared to vehicle [2]: seemed to reduce tumor growth; expression of BMI-1 (CSC self-renewal marker) [3]: significant reduction in the expression of BMI-1; expression of colon CSC markers [3]: inhibited the expression of CD133^+, CXCR4^+, DCAMLK1, and/or LGR5 markers; growth of colon xenografts and toxicity ([3]; parenterally administered): inhibits the growth of colon xenografts without any toxicity to vital organs or bleeding consequences"
"O=c1cc(-c2ccc(OS(=O)(=O)[O-])cc2)oc2cc(OS(=O)(=O)[O-])cc(OCC3CCC(COc4cc(OS(=O)(=O)[O-])cc5oc(-c6ccc(OS(=O)(=O)[O-])cc6)cc(=O)c45)CC3)c12.[Na+].[Na+].[Na+].[Na+] (centres unmarked) [MAD1, Sodium 4-Oxo-5-((4-(((4-oxo-7-(sulfonatooxy)-2-(4-(sulfonatooxy)phenyl)-4H-chromen-5-yl)oxy)methyl)cyclohexyl)methoxy)-2-(4-(sulfonatooxy)phenyl)-4H-chromen-7-yl Sulfate]",–,–,did not display significant cytotoxicity,–,"fold weaker than G2.2 (spheroid potency) [6, 7]: about 1.6 fold; fold lower potency than MQD1 ([6]; eight (MQD1) to four (MAD1) sulfate groups): 11.4 fold"

# Further lines, with some results ahead:
concentration required for 2-fold increase in APTT [1] [µM],"fold better than G2.2 (spheroid potency, IC50 gain) [6, 7]",Compound,cytotoxicity under monolayer conditions [4],"blood loss, tail bleeding [5]",also measured
~37,–,"CC(C)CCC[C@@H](C)[C@H]1CC[C@H]2[C@@H]3CC=C4C[C@@H](OCCCCCCCCOc5cc(-c6oc7cc(OS(=O)(=O)[O-])cc(OCCCOc8cc(OS(=O)(=O)[O-])cc9oc(-c%10ccc(OS(=O)(=O)[O-])c(OS(=O)(=O)[O-])c%10)c(OS(=O)(=O)[O-])c(=O)c89)c7c(=O)c6OS(=O)(=O)[O-])ccc5OS(=O)(=O)[O-])CC[C@]4(C)[C@H]3CC[C@]12C.[Na+].[Na+].[Na+].[Na+].[Na+].[Na+].[Na+] [G8C, Sodium 4-(5-(3-((2-(3-((8-(((8S,9S,10R,13R,14S,17R)-10,13-Dimethyl-17-((R)-6-methylheptan-2-yl)-2,3,4,7,8,9,10,11,12,13,14,15,16,17-tetradecahydro-1H-cyclopenta[a]phenanthren-3-yl)oxy)octyl)oxy)-4-(sulfonatooxy)phenyl)-4-oxo-3,7-bis(sulfonatooxy)-4H-chromen-5-yl)oxy)propoxy)-4-oxo-3,7-bis(sulfonatooxy)-4H-chromen-2-yl)-1,2-phenylene Bis(sulfate)]",significantly cytotoxic at ∼100 μM,did not exhibit much tail bleeding phenotype,–
–,1.7 fold,"O=c1c(OS(=O)(=O)[O-])c(-c2ccc(OS(=O)(=O)[O-])cc2OS(=O)(=O)[O-])oc2cc(OS(=O)(=O)[O-])cc(OCC3CCC(COc4cc(OS(=O)(=O)[O-])cc5oc(-c6ccc(OS(=O)(=O)[O-])cc6OS(=O)(=O)[O-])c(OS(=O)(=O)[O-])c(=O)c45)CC3)c12.[Na+].[Na+].[Na+].[Na+].[Na+].[Na+].[Na+].[Na+] (centres unmarked) [MMD1, Sodium 4-(5-((4-(((2-(2,4-Bis(sulfonatooxy)phenyl)-4-oxo-3,7-bis(sulfonatooxy)-4H-chromen-5-yl)oxy)methyl)cyclohexyl)methoxy)-4-oxo-3,7-bis(sulfonatooxy)-4H-chromen-2-yl)-1,3-phenylene Bis(sulfate)]",did not display significant cytotoxicity,–,–
–,7.3 fold and ~9 fold,"O=c1c(OS(=O)(=O)[O-])c(-c2ccc(OS(=O)(=O)[O-])c(OS(=O)(=O)[O-])c2)oc2cc(OS(=O)(=O)[O-])cc(OCC3CCC(COc4cc(OS(=O)(=O)[O-])cc5oc(-c6ccc(OS(=O)(=O)[O-])c(OS(=O)(=O)[O-])c6)c(OS(=O)(=O)[O-])c(=O)c45)CC3)c12.[Na+].[Na+].[Na+].[Na+].[Na+].[Na+].[Na+].[Na+] (centres unmarked) [MQD1, Sodium 4-(5-((4-(((2-(3,4-Bis(sulfonatooxy)phenyl)-4-oxo-3,7-bis(sulfonatooxy)-4H-chromen-5-yl)oxy)methyl)cyclohexyl)methoxy)-4-oxo-3,7-bis(sulfonatooxy)-4H-chromen-2-yl)-1,2-phenylene Bis(sulfate)]",did not display significant cytotoxicity,–,–
3,–,enoxaparin [reference compound],–,significantly higher blood loss,–
